Source: paper PMC4706799 (Cancer prevention research (Philadelphia, Pa.), 2015)
Where “and” joins values, the source holds several entries; their conditions need not be identical. Equal entries are not always repeated.

Legend:
[1] = cited from earlier work
[2] = cited from earlier work; remark: listed apart in the source
[3] = tested on: 886LN; experiment: SRB growth inhibition assay, 886LN; assay type: cell-based; details: 72 h
Procedure, shortened: (§1)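 SCCHN lines were kept in DMEM/F12 (1:1) with 10% heat-inactivated FBS at 37 °C and 5% CO2; MSK-Leuk1 was kept in keratinocyte basal medium. Cells were seeded in 96-well plates, incubated overnight, then exposed for 72 h to a range of test-compound concentrations (DMSO stock diluted in RPMI, final DMSO <0.1%). Growth inhibition was read by sulforhodamine B staining, and IC50 was calculated by software.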

[4] = tested on: Tu212; experiment: SRB growth inhibition assay, Tu212; assay type: cell-based
Procedure, shortened: as §1

[5] = tested on: Tu177; experiment: SRB growth inhibition assay, Tu177; assay type: cell-based
Procedure, shortened: as §1

[6] = tested on: Tu686; experiment: SRB growth inhibition assay, Tu686; assay type: cell-based
Procedure, shortened: as §1

[7] = tested on: SQCCY1; experiment: SRB growth inhibition assay, SQCCY1; assay type: cell-based
Procedure, shortened: as §1

[8] = tested on: MSK-Leuk1; experiment: SRB growth inhibition assay, MSK-Leuk1; assay type: cell-based; details: 72 h
Procedure, shortened: as §1

[9] = tested on: JHU022; experiment: SRB growth inhibition assay, JHU022; assay type: cell-based
Procedure, shortened: as §1

[10] = tested on: PCI-13; experiment: SRB growth inhibition assay, PCI-13; assay type: cell-based
Procedure, shortened: as §1

[11] = tested on: UM-22B; experiment: SRB growth inhibition assay, UM-22B; assay type: cell-based; details: 72 h
Procedure, shortened: as §1

[12] = tested on: SCCHN cell lines; experiment: Annexin V-PE staining for apoptosis; assay type: cell-based; details: for concentration sufficient to induce ~80% apoptosis: by 48 h, annexin V-PE
[13] = tested on: MSK cell line; experiment: Annexin V-PE staining for apoptosis, MSK; assay type: cell-based; details: 24 h treatment
Procedure, shortened: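 MSK-Leuk1 premalignant cells, grown in keratinocyte basal medium, were seeded in 6-cm plates to 40–50% confluency. They were treated for 24 h with test compound at doses chosen per cell line (DMSO stock diluted in RPMI, final DMSO <0.1%). Cells were trypsinized, washed in cold PBS, stained with annexin V-PE plus 7-AAD for 15 min at room temperature, and read by flow cytometry. Three independent experiments; mean ± SD; paired two-tailed t-test versus untreated control.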

[14] = Pharmacokinetic study, plasma LC/MS/MS; assay type: in vivo, A/J mice
[15] = tested on: Tu686 SCCHN xenografts; experiment: Nude mouse xenograft model; assay type: in vivo, nude mice; details: for effect on tumor volume: 50 mg/kg i.p., once/day, five days/week, 17 days
[16] = Body weight and organ toxicity in xenograft study; assay type: in vivo; details: 50 mg/kg i.p., 17 days
[17] = tested on: PARP; experiment: Western blot for PARP cleavage; assay type: cell-based; details: Tu212, Tu686, MSK-LEUK1, 24 h
Procedure, shortened: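 Tu212, Tu686 and MSK-Leuk1 cells were treated with test compound at indicated doses for 24 h. Whole-cell lysates (20 µg protein) were run on 8–12% SDS-PAGE and transferred to PVDF. Blots were probed with a PARP antibody recognising both full-length and cleaved forms, with β-actin or GAPDH as loading control, and detected by enhanced chemiluminescence.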

[18] = tested on: cytochrome c; experiment: Cytochrome c release in the cytoplasm; assay type: cell-based; details: Tu212 cells
Procedure, shortened: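 Tu212 cells were treated with test compound. Cytosolic and mitochondrial fractions were separated and immunoblotted for cytochrome c, with ERK as cytoplasmic control and Cox4 as mitochondrial control. Equal protein (20 µg) was run on 8–12% SDS-PAGE, transferred to PVDF and detected by enhanced chemiluminescence. Blots shown represent three independent experiments.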

[19] = tested on: Bcl-2; experiment: Western blot, Bcl-2 expression; assay type: cell-based; details: Tu212 and Tu686, 24 h
Procedure, shortened: (§2)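 Tu212 and Tu686 cells were treated with test compound at indicated doses for 24 h. Whole-cell lysates were immunoblotted for Bcl-2 family proteins (Bcl-2, Bcl-xL, Mcl-1, Bid, Bim, PUMA, NOXA), using 20 µg protein per lane on 8–12% SDS-PAGE and PVDF transfer. β-Actin or GAPDH served as loading control; detection was by enhanced chemiluminescence.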

[20] = tested on: Bid; experiment: Western blot, Bid expression; assay type: cell-based; details: Tu212 and Tu686, 24 h
Procedure, shortened: as §2

[21] = tested on: Bim; experiment: Western blot, Bim expression; assay type: cell-based; details: Tu212 and Tu686, 24 h
Procedure, shortened: as §2

[22] = tested on: Bcl-xL; experiment: Western blot, Bcl-xL expression; assay type: cell-based; details: Tu212 and Tu686, 24 h
Procedure, shortened: as §2

[23] = tested on: Mcl-1; experiment: Western blot, Mcl-1 expression; assay type: cell-based; details: Tu212 and Tu686, 24 h
Procedure, shortened: as §2

[24] = tested on: Bcl-2 mRNA; experiment: Real-time qPCR, Bcl-2 mRNA; assay type: cell-based; details: Tu212 and Tu686
Procedure, shortened: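 Tu212 and Tu686 cells were treated with test compound at 1 µM and 2 µM (T1) or 2 µM and 3 µM (T2), respectively. Total RNA was column-extracted, and 2 µg was reverse transcribed to cDNA. Bcl-2 mRNA was quantified by SYBR Green real-time qPCR and compared with the corresponding untreated control.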

[25] = tested on: EGFR; experiment: Western blot, pEGFR and EGFR; assay type: cell-based; details: Tu212, Tu686, MSK-LEUK1
[26] = tested on: AKT; experiment: Western blot, pAKT and AKT; assay type: cell-based; details: Tu212, Tu686, MSK-LEUK1
[27] = tested on: EGFR mRNA; experiment: Real-time qPCR, EGFR mRNA; assay type: cell-based; details: Tu212 and Tu686
[28] = tested on: AKT mRNA; experiment: Real-time qPCR, AKT mRNA; assay type: cell-based; details: Tu212 and Tu686
[29] = tested on: mTOR pathway (S6 and 4EBP1); experiment: Western blot, mTOR pathway readouts; assay type: cell-based; details: Tu212, Tu686, MSK-LEUK1
Procedure, shortened: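 Tu212, Tu686 and MSK-Leuk1 cells were treated with different doses of test compound. Whole-cell lysates (20 µg protein, 8–12% SDS-PAGE, PVDF) were immunoblotted for p-mTOR, p-S6, S6, p-4EBP1 and 4EBP1, with β-actin or GAPDH loading control and chemiluminescent detection. Blots shown represent three independent experiments.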

[30] = tested on: FOXO1 and 3; experiment: Western blot, FOXO phosphorylation; assay type: cell-based; details: Tu686 cells, multiple sites
Procedure, shortened: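 Tu686 cells were exposed to test compound, and whole-cell lysates were probed by Western blot for phospho-FOXO1a and phospho-FOXO3a. Equal protein (20 µg) was separated on 8–12% SDS-PAGE and blotted to PVDF, with β-actin or GAPDH as loading control and enhanced chemiluminescence detection. Blots shown represent three independent experiments.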

[31] = tested on: premalignant (MSK-LEUK1) and malignant SCCHN cell lines; experiment: SRB growth inhibition assay, cell line panel; assay type: cell-based; details: 72 h, read-out: IC50 values, range over the cell lines
Procedure, shortened: as §1

[32] = cited from earlier work; remark: listed apart in the source
[33] = female, A/J, mouse, plasma, po, 200 mg/kg

In the case of COc1cc(/C=C/C(=O)C(=Cc2ccc(F)c(F)c2)C(=O)/C=C/c2ccc(O)c(OC)c2)ccc1O [CDF], the “accumulation in pancreatic tissue, fold higher than curcumin” value [1] is given as 10.6 fold and the “systemic drug level, fold greater than curcumin” value [1] is given as 2.7 fold.

In the case of CN1C/C(=C\c2ccccn2)C(=O)/C(=C/c2ccccn2)C1 [UBS109], the “fold better anti-cancer efficacy than natural curcumin in vitro” value [2] is given as ~ 10 fold.

In the case of O=C1/C(=C/c2ccccn2)CNC/C1=C\c1ccccn1 [compound 31], the “fold better anti-cancer efficacy than natural curcumin in vitro” value [2] is given as ~ 10 fold.

Work on COc1cc(/C=C/C(=O)/C=C/c2cc(OC)c(O)c(OC)c2)cc(OC)c1O [FLLL12] yielded an IC50 ([3]; 886LN, SRB assay) of 0.72 µM, an IC50 ([4]; Tu212, 72 h, SRB assay) of 0.46 µM and an IC50 ([5]; Tu177, 72 h, SRB assay) of 0.45 µM. It also gave an IC50 ([6]; Tu686, 72 h, SRB assay) of 0.68 µM, an IC50 ([7]; SQCCY1, 72 h, SRB assay) of 1.55 µM and an IC50 ([8]; MSK-Leuk1 (premalignant), SRB assay) of 0.35 µM. The IC50 ([9]; JHU022, 72 h, SRB assay) was 0.77 µM, the IC50 ([10]; PCI-13, 72 h, SRB assay) was 0.35 µM and the IC50 ([11]; UM-22B, SRB assay) was 0.57 µM. The “fold more potent than curcumin in inducing apoptosis” value ([12]; SCCHN cell lines) was 5–10 fold, the “concentration sufficient to induce ~80% apoptosis” value [12] was 1 to 3 µM and the apoptosis [13] was “more than 80%”. For the same compound, the “AUC (0-∞)” value ([14]; 200 mg/kg oral) was 418.5 ng·h/mL, the “AUC, fold greater than curcumin” value ([14]; 200 mg/kg oral) was 3–4 fold and the “Cmax, fold greater than curcumin” value ([14]; 200 mg/kg oral) was 4.3 fold and ~ 4.0 fold and 3–4 fold. For the same compound, the “terminal elimination half-life (t½)” value ([14]; 200 mg/kg oral) was 4.8 h, the Tmax ([14]; 200 mg/kg oral, DMSO/0.5% CMC, plasma) was 0.5 h and the Cmax ([14]; 200 mg/kg oral, plasma) was 241.5 ng/mL. For the same compound, the “effect on tumor volume” value [15] was “significantly reduced tumor volume”, the “toxicity (H&E of major organs, body weight)” value [16] was “without inducing any notable toxicity” and the “cleavage of PARP” value [17] was “markedly induced the cleavage of PARP”. For the same compound, the “release of cytochrome c in the cytoplasm” value [18] was “caused release of cytochrome c”, the “expression of Bcl-2 protein” value [19] was “inhibited” and the “expression of Bid (full length)” value [20] was “inhibited”. The “expression of Bim” value [21] was “increased”, the “expression of Bcl-xL” value [22] was “remained mostly unchanged” and the “expression of Mcl-1” value [23] was “remained mostly unchanged”. For the same compound, the “expression of Bcl-2 mRNA” value [24] was “increased rather than decreased”, the “phosphorylation of EGFR” value [25] was “inhibited the phosphorylation” and the “total EGFR protein” value [25] was “inhibited”. The “phosphorylation of AKT” value [26] was “inhibited the phosphorylation”, the “total AKT protein” value [26] was “inhibited” and the “mRNA expression of EGFR” value [27] was “strongly inhibited the mRNA expression”. The “mRNA expression of AKT” value [28] was “strongly inhibited the mRNA expression”, the “phosphorylation of S6 and 4EBP1” value [29] was “strongly inhibited phosphorylation” and the “phosphorylation of FOXO1 and 3” value [30] was “strongly inhibited the phosphorylation”.

In the case of O=C1/C(=C/c2ccccc2F)CNC/C1=C\c1ccccc1F [EF24], the “fold better anti-cancer efficacy than natural curcumin in vitro” value [2] is listed as ~ 10 fold.

COc1cc(/C=C/C(=O)CC(=O)/C=C/c2ccc(O)c(OC)c2)ccc1O [curcumin, reference compound] showed an IC50 [3] of 17.4 µM, an IC50 ([4]; TU212, 72 h) of 6.97 µM and an IC50 ([5]; 72 h) of 5.25 µM. It also gave an IC50 ([6]; Tu 686, 72 h) of 6.7 µM, an IC50 ([7]; 72 h) of 12.6 µM and an IC50 [8] of 6.81 µM. The IC50 ([9]; 72 h) was 4.53 µM, the IC50 ([10]; 72 h) was 5.73 µM and the IC50 [11] was 7.76 µM. The IC50 [31] was 4.53 to 17.4 µM, the “concentration sufficient to induce ~80% apoptosis” value [12] was 10 to 15 µM and the AUC(0-inf) [14, 33] was 131 ng·h/mL. The Cmax [14, 33] was 55.6 ng/mL, the Tmax [14, 33] was 0.25 h and the half-life [14, 33] was 7.7 h. The “effect on tumor volume” value [15] was “had no effect”, the “efficacy in xenograft study” value ([15]; 150 mg/kg, earlier study, data not shown) was “did not find any efficacy” and the “phosphorylation of EGFR” value [25] was “inhibited the phosphorylation”. For the same compound, the “total EGFR protein” value [25] was “inhibited”, the “phosphorylation of AKT” value [26] was “inhibited the phosphorylation” and the “total AKT protein” value [26] was “inhibited”. The “mRNA expression of EGFR” value [27] was “strongly inhibited the mRNA expression”, the “mRNA expression of AKT” value [28] was “strongly inhibited the mRNA expression” and the oral bioavailability [32] was ~ 1%.
